Screening data from PubChem BioAssay.
bovine MsrA act – bovine methionine sulfoxide reductase A activation | purified bovine MsrA, absorbance read-out | activation, % at 10.6 µM | 360,000 compounds, 0.3% hits | AID 602163; in the data active means activation above about 7.5%;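 further: 0% = vehicle and 100% = reference activator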
MT1-MMP act inh – inhibitors of human MT1-MMP activation. P50281. HT1080 RFP-PRO-GFP cells, GFP/RFP ratio fluorescence, overnight; percent of plate control window, DMSO zero. GFP/RFP ratio change, % at 20 µM. 360,000 compounds, 0.061% hits. AID 651647;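 active means GFP/RFP ratio change of at least 30% with cell ATP level not reduced by more than half and red fluorescence within 50% of control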
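Assay system – RFP-PRO-GFP reporter HT1080 cells · Compound dosing – single dose of 20 µM compound, 1% DMSO final · Incubation – overnight compound exposure at 37 °C · Measure – GFP/RFP fluorescence ratio · Benchmarks – DMSO wells and RFP-L50D-GFP cells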
SKN-1 inh – C. elegans SKN-1 inhibition. C. elegans VP596 Pgst-4::GFP/RFP ratio, acrylamide-induced, 24 h. inhibition, % at 21.8 µM. 360,000 compounds, 0.49% hits. AID 624304;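 active means interference check ratio from 0.5 to 1.5 plus GFP to RFP signal ratio inhibition reaching or exceeding a fixed threshold, cut at about 30% in these data, passing the limit was not always enough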
p-CIP stab down – p/CIP protein destabilization | Q05BA5 | F442A p/CIP-EGFP cells, EGFP fluorescence, 16 h | decrease of EGFP signal, % at 10 µM | 290,000 compounds, 0.01% hits;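 active means EGFP signal decrease of at least 30% at 10 µM or well 3 SD below plate mean, unless failing retest; inactive means the rest, including hits failing retest or dose response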
Target sequence (Q05BA5 1-1403): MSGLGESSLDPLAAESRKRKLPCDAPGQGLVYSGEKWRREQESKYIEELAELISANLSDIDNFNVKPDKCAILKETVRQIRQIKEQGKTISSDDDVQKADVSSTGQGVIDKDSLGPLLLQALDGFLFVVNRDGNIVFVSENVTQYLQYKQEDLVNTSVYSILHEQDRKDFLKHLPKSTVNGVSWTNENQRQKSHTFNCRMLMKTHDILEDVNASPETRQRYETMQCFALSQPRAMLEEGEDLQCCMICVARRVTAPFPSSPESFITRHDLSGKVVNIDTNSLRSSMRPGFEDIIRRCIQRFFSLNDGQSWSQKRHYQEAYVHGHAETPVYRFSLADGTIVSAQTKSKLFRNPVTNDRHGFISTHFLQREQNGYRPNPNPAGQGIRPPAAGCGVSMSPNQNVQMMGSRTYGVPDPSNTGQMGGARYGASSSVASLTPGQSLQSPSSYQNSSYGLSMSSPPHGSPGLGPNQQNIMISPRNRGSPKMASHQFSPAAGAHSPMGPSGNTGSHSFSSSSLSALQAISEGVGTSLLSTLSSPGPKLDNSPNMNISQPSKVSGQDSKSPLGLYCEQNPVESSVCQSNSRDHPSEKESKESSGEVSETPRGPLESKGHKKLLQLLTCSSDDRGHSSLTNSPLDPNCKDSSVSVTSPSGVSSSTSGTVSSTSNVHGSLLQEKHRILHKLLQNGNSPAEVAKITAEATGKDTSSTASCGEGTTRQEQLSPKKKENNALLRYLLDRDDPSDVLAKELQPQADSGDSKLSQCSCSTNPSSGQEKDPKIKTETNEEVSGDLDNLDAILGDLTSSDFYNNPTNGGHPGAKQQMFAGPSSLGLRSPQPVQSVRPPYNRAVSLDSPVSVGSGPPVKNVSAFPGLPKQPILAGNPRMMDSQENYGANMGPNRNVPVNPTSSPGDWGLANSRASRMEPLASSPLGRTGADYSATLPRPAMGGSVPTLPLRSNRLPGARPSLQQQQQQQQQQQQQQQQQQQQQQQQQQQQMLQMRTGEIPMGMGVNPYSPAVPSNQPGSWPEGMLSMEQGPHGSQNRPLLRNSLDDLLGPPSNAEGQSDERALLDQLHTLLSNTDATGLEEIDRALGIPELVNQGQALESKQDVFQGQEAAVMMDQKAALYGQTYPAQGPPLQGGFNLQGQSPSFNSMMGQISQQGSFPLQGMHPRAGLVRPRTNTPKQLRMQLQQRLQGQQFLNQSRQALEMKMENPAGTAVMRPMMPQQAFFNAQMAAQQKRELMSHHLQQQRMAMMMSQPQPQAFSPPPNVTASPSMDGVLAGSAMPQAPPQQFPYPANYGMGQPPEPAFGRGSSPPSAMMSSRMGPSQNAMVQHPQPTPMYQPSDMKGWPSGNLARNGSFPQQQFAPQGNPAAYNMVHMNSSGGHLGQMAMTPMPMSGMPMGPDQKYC
MsrA inh – bovine MsrA inhibition. purified bovine MsrA, absorbance read-out. inhibition, % at 15.5 µM. 360,000 compounds, 0.75% hits; in the data active means inhibition above about 4.5%;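 further: 0% = vehicle wells with enzyme and 100% = reference inhibitor wells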
MsrA activ conf – confirmation of bovine methionine sulfoxide reductase A activators; shares compounds with bovine MsrA act; purified bovine MsrA, absorbance read-out; activation, % at 10.6 µM; 1,000 compounds, 12% hits; in the data active means activation above about 4%;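 further: enzyme coupled to thioredoxin and thioredoxin reductase with NADPH; 0% = vehicle wells and 100% = reference activator wells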
Starred values were filed as active, the others as inactive; nt = no result shown. In the library only some 1.6% were active in any assay of this set; here they are far more common.

SMILES	bovine MsrA act	MT1-MMP act inh	SKN-1 inh	p-CIP stab down	MsrA inh	MsrA activ conf
COc1ccc(C(=O)NC(=O)COC(=O)C2CC2C)cc1 (stereo not drawn)	8.0*	-1.1	7.3	nt	-0.4	-3.2
COc1ccc(O)c(/C=N/NC(=O)CCC(=O)Nc2ccc(F)cc2)c1	7.9*	9.2	3.0	4.5	1.4	-2.8
O=c1[nH]c(/C=C/c2ccc(Br)cc2)nc2ccccc12	-0.3	6.1	-4.2	-3.2	-1.0	nt
COc1ccc(OCc2cc(/C=N\NC(=O)c3ccccc3)ccc2OC)cc1	-4.3	-8.1	7.3	0.3	0.7	nt
O=C(Nc1ccc(F)cc1)N1CCN(c2nc3ccccc3s2)CC1	8.0*	6.6	15.7	-0.8	-0.3	0.7
S=c1[nH]c2cc(Cl)ccc2s1	12.1*	-0.7	7.9	1.5	0.7	4.8*
O=C1c2ccccc2-c2c1cccc2C(=O)N(CCO)CCO	11.7*	-0.7	10.4	-18.1	0.2	-1.1
CCOc1ccc(-c2nnc(-c3cccnc3)o2)cc1OCC	9.2*	0.1	-2.9	-12.6	2.4	1.1
O=c1cc(CSc2ccccc2)[nH]c(=S)[nH]1	10.7*	3.7	1.9	-5.1	0.8	3.7
Cc1[nH]nc2c1C(c1ccc(Br)cc1)N(Cc1ccccc1)C2=O (stereo not drawn)	nt	nt	nt	nt	-0.4	nt
Cc1ccc(-n2c([C@@H]3C[C@H]3c3ccccc3)n[nH]c2=S)cc1	8.9*	6.6	-12.3	-8.5	-0.2	-2.8
CN(Cc1cnn(C)c1)Cc1nc(COc2ccccc2)no1	-3.6	-4.8	3.1	-13.6	-1.9	nt
COc1cc(OC)cc(C(=O)NC2CCN(CC(=O)Nc3cccc4ccccc34)CC2)c1	8.9*	2.2	14.5	-13.0	1.0	-0.7
Clc1nccnc1N/N=C/c1ccc(Br)cc1	-3.5	-1.6	29.2	-8.9	3.8	nt
Cc1ccc(OCC(=O)Nn2c(C)nc3ccccc3c2=O)c(C(C)C)c1	8.2*	1.9	-3.3	-20.9	0.4	-2.9
COc1ccc(-c2cc(C(F)(F)F)nc(SCC(=O)NCc3cnn(C)c3C)n2)cc1OC	-5.3	-1.4	9.8	-25.1	2.2	nt
Cc1cccc(NC(=O)c2nc[nH]c2C(=O)N(C)CCO)c1	nt	nt	nt	nt	0.7	nt
Cc1nc2scc(-c3cccs3)c2c(=O)o1	-0.2	-0.1	-6.2	-0.5	-0.6	nt
CN1CCN(NC(=S)NC2CCCC2)CC1	7.9*	3.0	10.9	-18.7	0.3	2.6
Cc1nonc1C(=O)N/N=C/c1cc2c(cc1Br)OCO2	-11.8	nt	8.7	-3.6	0.0	nt
COC(=O)[C@]12C[C@H](CC(=O)NCc3cccc4ccccc34)C(=O)N(CCc3ccc(OC)c(OC)c3)C1=C[C@H](C(C)(C)C)O[C@@H]2C	nt	nt	nt	nt	0.2	nt
CCC(=O)Nc1nc(CC(=O)Nc2ccccc2)cs1	9.4*	2.2	-5.9	-11.8	0.0	0.4
COC(=O)[C@]12C[C@H](CC(=O)N3CCCCC3)C(=O)N(CCC3=CCCCC3)C1=C[C@H](C(C)(C)C)O[C@@H]2C	nt	nt	nt	nt	-0.4	nt
CSc1ccc(-c2nc(O)c3cnccn23)cc1	10.2*	0.3	1.5	-13.1	3.1	-3.6
CCN(C(=O)CCc1cn(CC)c2ccccc12)c1ccc(Oc2cccnc2)cc1	nt	nt	nt	nt	0.1	nt
SMILES	bovine MsrA act	MT1-MMP act inh	SKN-1 inh	p-CIP stab down	MsrA inh	MsrA activ conf
OC[C@@H]1CN(Cc2ccc3c(c2)OCO3)C[C@H](n2cnc3c(N4CCOCC4)ncnc32)O1	7.8*	0.4	6.9	nt	0.6	0.3
Cc1c(Cl)cccc1-c1ccc(CNCc2ccccn2)o1	7.7*	-8.9	3.4	-1.6	0.6	-1.0
COC(=O)[C@]12C[C@H](CC(=O)NCc3cccc(C(F)(F)F)c3)C(=O)N(Cc3ccc4c(c3)OCO4)C1=C[C@H](C(C)(C)C)O[C@@H]2C	nt	nt	nt	nt	0.1	nt
O=C(Nc1ccc(NC(=S)NC(=O)c2ccco2)cc1)c1ccccc1	-3.9	1.5	0.7	-7.2	0.8	nt
O=C(N[C@H](C(=O)N1CCC[C@H]1C(=O)NC1CCCC1)C1CCCCC1)c1ccco1	nt	nt	nt	nt	2.9	nt
COC(=O)[C@]12C[C@H](CC(=O)N3CCCCC3)C(=O)N(CCC3=CCCCC3)C1=C[C@H](COCc1ccccc1)O[C@@H]2C	nt	nt	nt	nt	-0.5	nt
N/C(=N\N=C\c1ccc([N+](=O)[O-])cc1)c1nonc1N	-2.4	3.9	-7.5	-7.8	1.0	nt
COc1cccc(COc2ccccc2C2Nc3ccc(Br)cc3C(=O)N2NC(=O)c2ccncc2)c1 (stereo not drawn)	18.5*	-1.4	-4.3	2.0	0.8	-3.1
CCOc1ccc(S(=O)(=O)NCCC(=O)NCc2ccco2)cc1	-3.0	4.4	0.0	5.5	-1.1	nt
C[C@@H]1ON(C)[C@H]2C[C@H]3c4cc(N5CCN(C)CC5)ccc4CCN3C[C@@H]12	nt	nt	nt	nt	-0.8	nt
CN(CCc1cnn(C)c1)Cc1nc(Cc2ccccc2)no1	10.2*	1.1	-9.1	-1.7	0.6	0.7
Cc1oc(-c2ccccc2Cl)nc1CS(=O)CC(=O)NCc1ccc2c(c1)OCO2 (stereo not drawn)	-9.2	3.5	-10.4	6.7	-0.4	nt
O=c1cc(CSc2ccccc2)[nH]c2ccccc12	-1.3	2.9	0.1	-14.6	0.0	nt
O=C(Nc1ccccc1)/C(=C/c1ccccc1)NC(=O)c1ccco1	-5.0	3.2	2.1	-10.0	-0.9	nt
COc1ccc(NC(=O)N(C)C[C@H]2OCCCC[C@@H](C)Oc3ccc(NC(=O)c4ccccc4)cc3C(=O)N([C@H](C)CO)C[C@@H]2C)cc1	11.0*	-1.0	5.3	nt	-0.1	-2.1
Cc1ccc(/C=C(\C#N)C(=O)NCc2ccco2)o1	-3.7	1.0	1.1	2.4	3.0	nt
CCCOC(=O)/C(=C\C=C\c1ccccc1)NC(=O)c1ccccc1	-15.7	-2.2	3.9	-2.5	1.9	nt
CCOC(=O)C1=CCN(S(=O)(=O)c2ccc(Cl)cc2)C1c1ccc(Cl)c(Cl)c1 (stereo not drawn)	nt	nt	nt	nt	0.4	nt
COc1cc(OC)c(CN2CCCCCCC2)cc1Br	12.1*	2.6	4.4	-0.3	-0.3	-2.5
COCCN1Cc2cc(C(=O)OC)c3c(c2C1=O)c1ccccc1n3S(=O)(=O)c1ccc(OC)cc1	nt	nt	nt	nt	-0.2	nt
O=C(/C=C/c1ccco1)NC(=S)Nc1ccccc1	-4.0	-2.6	15.4	1.9	3.7	nt
O=C(NC(CC1=CCCCC1)c1ccc2ccccc2c1)C(F)(F)F (stereo not drawn)	nt	nt	nt	nt	-0.2	nt
O=C(NC(=S)NNC(=O)c1ccccc1[N+](=O)[O-])c1ccc(Br)cc1	10.0*	0.3	7.1	-3.2	-1.5	-0.7
Cc1cccc(-n2c(C)cc(C=C(C#N)C#N)c2C)c1	-1.3	-8.1	3.1	-20.6	-0.5	nt
CC1(C)OC(=O)C2=C(CC(CCc3ccccc3)OC2c2ccc(F)cc2)O1 (stereo not drawn)	nt	nt	nt	nt	0.6	nt
Cc1noc(C)c1NC(=O)N(C)C[C@H]1Oc2ccc(NC(=O)Nc3ccc(C(F)(F)F)cc3)cc2C(=O)N([C@H](C)CO)C[C@@H]1C	19.3*	4.4	4.7	nt	-0.6	0.0
